These results are taken from PubChem BioAssay AID504775 (Broad Institute, 2011).

Each structure is given as a SMILES string. The campaign covered roughly 320,000 compounds. About 310 (0.097%) were called active. The sample holds actives, similar compounds and a random draw of the others, so the mix is not that of the screen. A number with no mark means an inactive call.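 The calls were made as follows: active = mean replicate activation of at least 60% and every replicate at or above 60%; inconclusive = mean or all-replicate condition met, but not both; inactive = mean below 60% and not all replicates reaching 60%.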

The nature of this assay: enhancers of HDL lipid transfer via mSR-BI – ldlA[mSR-BI] CHO cells, DiI fluorescence, primary screen (AID 504775).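 Also: 0% = median plate neutral-control signal and 100% = twice that signal.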 Particulars: DiI-HDL uptake fluorescence, 3 h, at 12.5 µM, stronger effect = higher value, 100 = double the neutral-control signal. The essentials: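 Test system: SR-BI-overexpressing, LDLR-lacking CHO cells; Medium: Ham's F12 with 0.5% BSA, HEPES 25 mM, pH 7.4; Schedule: 3 h, 37 °C; Technique: bottom-read fluorescence, 550/595 nm.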
As to `CC(C)[C@@H](C(=O)OCC(=O)c1ccc2c(c1)NC(=O)CO2)N1C(=O)c2ccccc2C1=O`, the activation was 1.12%.
Then `Cc1nn(-c2ncccn2)c2c1C(=O)CC(C)(C)C2Br` (stereo unspecified), with -6.98%; and `O=c1nc(NO)ccn1C1CCCO1` (stereo unspecified), with 15.7%.
The same measure for `COC1=CC(=O)OC(c2ccc(OC)cc2)C1` (stereo unspecified): 14.1%; for `Cc1ccc(C)c(S(=O)(=O)N(C)c2ccc(OC(=O)C3CCN(C(=O)c4ccc(F)cc4)CC3)cc2)c1`: -12.3%.
Then `CCCCNCCS(=O)(=O)NCc1ccccc1`, with 2.76%; and `COc1cc(/C=C/c2ccc(/C=C/c3cc(OC)c(OC)c(OC)c3)cc2)cc(OC)c1OC`, with -51.2%.
Take `S=C(Nc1ccccc1)Nc1ccc2ccccc2c1`: the activation is -9.12%.
Then `O=C(NN=Cc1ccccc1)c1ccccc1`, with 4.39%.
The same measure for `O=C(NNC(=O)c1ccc2ccccc2c1)c1ccc(Cl)cc1`: 17.1%.
The same measure for `Oc1ccc(-c2nc3ccccc3nc2-c2ccc(O)cc2O)c(O)c1`: -26%.
`O=S(=O)(Cc1ccc(Cl)cc1Cl)c1ccc(Cl)cc1`: the activation is -15.8%.
The same measure for `COc1ccc(S(=O)(=O)N2CCc3ccccc32)cc1C(=O)Nc1cc(S(C)(=O)=O)ccc1Cl`: -27.5%.
`Cc1ccc(S(=O)(=O)N2CCC(C(=O)N3CCCCCCC3)CC2)cc1`: the activation is -7.71%.
For `COc1ccc2sc(-c3ccccc3OC)c(-c3ccc(OCCN4CCCC4)cc3)c2c1`, the activation was 88% (active).
Then `COc1ccc(C(CNC(=O)c2cc(S(=O)(=O)Nc3cccc(C)c3)ccc2C)N2CCCC2)cc1` (stereo unspecified), with 21%; and `O=C1/C(=C\c2ccc([N+](=O)[O-])cc2)CS(=O)(=O)C/C1=C/c1ccc([N+](=O)[O-])cc1`, with -17.7%.
Take `Cc1ccc(Cn2c(C)c3cnn(CC(=O)NCCN4CCOCC4)c(=O)c3c2C)cc1`: the activation was -22.1%.
For the molecule `CC12CCCCC1=CC(=O)CC2` (stereo unspecified), the activation was 0.111%.
Then `Cc1cc(NC(=O)c2cc3ccccc3o2)no1`, with 18.7%; and `OC(COc1ccccc1)CN1CCN(c2cccc(Cl)c2)CC1` (stereo unspecified), with -8.42%.
Then `O=S(=O)(O)c1cc2onnc2c2ccccc12`, with 15.5%; and `Cc1ccc(C(=O)O)c(NC=O)c1OCc1ccccc1`, with 19.3%.
The same measure for `CCOC(=O)CCC(NC(=O)c1ccc(CNc2nc3cc(C(F)(F)F)ccc3nc2C(=O)OCC)cc1)C(=O)OCC` (stereo unspecified): -43.7%; for `O=C(NCC(O)c1ccc([N+](=O)[O-])cc1)C1CCCCC1` (stereo unspecified): 2.53%; for `CC(=O)OC1CCC2C3CCC4=C(CC(F)C(=O)C4)C3CCC12C` (stereo unspecified): -3.99%.
